From ChEMBL document CHEMBL5055628, “Anticancer properties of indole derivatives as IsoCombretastatin A-4 analogues” (Eur J Med Chem, 2021)
Each block holds one molecule with its values, some of them ahead of it. Activity calls are given as the source filed them. The rule behind the calls is not given here.

Legend:
HCT-116 = assay: Cytotoxicity against human HCT-116 cells assessed as inhibition of cell growth measured after 72 hrs by CellTiter-Glo reagent based luminescence assay; format: functional; settings: HCT-116, 72 h
Method in brief: (§1)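 Cells (HCT-116 in McCoy's 5A; U87-MG in DMEM 4.5 g/L glucose; all with 10% serum, 1% glutamine, 37 °C, 5% CO2) seeded at 3 × 10³/well, treated after 24 h with 10 final concentrations by serial dilution; vehicle controls. After 72 h, CellTiter-Glo luminescence; IC50 from four- or five-parameter logistic fit, triplicate, mean of three experiments.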

HT-29 = assay: Cytotoxicity against human HT-29 cells assessed as inhibition of cell growth measured after 72 hrs by CellTiter-Glo reagent based luminescence assay; format: functional; settings: HT-29, 72 h
Method in brief: (§2)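 Cells seeded at 3 × 10³/well and grown 24 h. A549, MDA-MB231, K562 and K562R (doxorubicin-resistant) were in RPMI 1640; MiaPaCa2 and HT29 in DMEM (4.5 g/L glucose); all media had 10% FCS and 1% glutamine, at 37 °C and 5% CO₂. Cells got 10 final concentrations by serial dilution, with vehicle controls, for 72 h. CellTiter-Glo luminescence was read after 15 min. Triplicate runs; IC50 from four- or five-parameter logistic fits.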

K562 [1] = assay: Anticlonogenic activity against human K562 cells assessed as reduction in number of cell colonies at 0.05 to 10 nM measured after 10 days by MTT reagent based colony formation assay; format: functional; settings: dose 0.05-10 nM, time 10.0 day
Method in brief: (§3)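 10^3 K562 cells (RPMI 1640, 10% FBS) or imatinib-resistant K562IR cells (RPMI 1640 with 25 mM HEPES, 10% FCS; kept in 1 μM imatinib, washed three times before use) grown 10 days in semisolid methylcellulose medium with 10% FBS, with or without compound. Colonies stained with 1 mg/mL MTT and image-analysed; three independent experiments, mean ± SD, two-way ANOVA with Tukey test.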

K562 [2] = assay: Induction of mitochondrial dysfunction in human K562 cells assessed as red aggregate formation at 10 nM measured after 48 hrs by JC-1 staining based flow cytometry (reference value: 98.3%); format: functional
[3] = Metabolic stability in human liver microsomes assessed as half life measured after 96 hrs by HPLC-MS/MS analysis; format: ADME, Microsome
Method in brief: (§4)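 Compound (100 μM final) incubated at 37 °C with rat or human liver microsomes (1 mg/mL protein, pH 7.4) and NADPH-generating system; triplicate aliquots at 0–144 h quenched with isoCA-4 internal standard and ethyl acetate, quantified by HPLC-MS/MS against calibration curves.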

K-562R [4] = assay: Cytotoxicity against human K-562R cells assessed as inhibition of cell growth measured after 72 hrs by CellTiter-Glo reagent based luminescence assay; format: functional; method in brief: as §2
K-562R [5] = assay: Anticlonogenic activity against imatinib-resistant human K-562R cells assessed as reduction of average size of cell colonies at 0.01 to 10 nM measured after 10 days by MTT reagent based colony formation assay; format: functional; settings: dose 0.01-10 nM, time 10.0 day; method in brief: as §3
[6] = Inhibition of porcine brain tubulin polymerization incubated for 30 mins followed by cooling on ice for 10 mins and measured by UV spectrometer assay; format: tissue-based, Sus scrofa
Method in brief: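 Porcine brain tubulin (Shelanski isolation) in 0.1 M MES, 1.5 mM GTP, 1 mM EGTA, 1 mM β-ME, 1 mM MgCl2, pH 6.7, diluted to 1.5 mg/mL; ligand or DMSO 30 min at 20 °C, 10 min on ice. Assembly by 450 nm turbidity on 4→37 °C shift, plateau minus baseline vs no-ligand control (100%); IC50 from mono-exponential fit of ligand:tubulin ratio, three independent experiments.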

K562 [7] = assay: Induction of mitochondrial dysfunction in human K562 cells assessed as red aggregate formation at 5 nM measured after 48 hrs by JC-1 staining based flow cytometry (reference value: 98.3%); format: functional
A549 = assay: Cytotoxicity against human A549 cells assessed as inhibition of cell growth measured after 72 hrs by CellTiter-Glo reagent based luminescence assay; format: functional; settings: A549, 72 h; method in brief: as §2
K562 [8] = assay: Induction of mitochondrial dysfunction in human K562 cells assessed as red aggregate formation at 50 nM measured after 48 hrs by JC-1 staining based flow cytometry (reference value: 98.3%); format: functional
K562 [9] = assay: Induction of mitochondrial dysfunction in human K562 cells assessed as green monomer formation at 5 nM measured after 48 hrs by JC-1 staining based flow cytometry (reference value: 1.3%); format: functional
K562 [10] = assay: Cytotoxicity against human K562 cells assessed as inhibition of cell growth measured after 72 hrs by CellTiter-Glo reagent based luminescence assay; format: functional; settings: K562, 72 h; method in brief: as §2
U-87 MG = assay: Cytotoxicity against human U-87 MG cells assessed as inhibition of cell growth measured after 72 hrs by CellTiter-Glo reagent based luminescence assay; format: functional, U-87MG ATCC; method in brief: as §1
K562 [11] = assay: Induction of mitochondrial dysfunction in human K562 cells assessed as green monomer formation at 0.5 nM measured after 48 hrs by JC-1 staining based flow cytometry (reference value: 1.3%); format: functional
MIA PaCa-2 = assay: Cytotoxicity against human MIA PaCa-2 cells assessed as inhibition of cell growth measured after 72 hrs by CellTiter-Glo reagent based luminescence assay; format: functional; settings: MIA PaCa-2, 72 h; method in brief: as §2
[12] = Metabolic stability in rat liver microsomes assessed as half life measured after 96 hrs by HPLC-MS/MS analysis; format: ADME, Microsome; method in brief: as §4
K-562R [13] = assay: Anticlonogenic activity against imatinib-resistant human K-562R cells assessed as reduction in number of cell colonies at 0.01 to 10 nM measured after 10 days by MTT reagent based colony formation assay; format: functional; settings: dose 0.01-10 nM, time 10.0 day; method in brief: as §3
K562 [14] = assay: Anticlonogenic activity against human K562 cells assessed as reduction in total surface area of cell colonies at 0.05 to 10 nM measured after 10 days by MTT reagent based colony formation assay; format: functional; settings: dose 0.05-10 nM, time 10.0 day; method in brief: as §3
K562 [15] = assay: Induction of mitochondrial dysfunction in human K562 cells assessed as green monomer formation at 10 nM measured after 48 hrs by JC-1 staining based flow cytometry (reference value: 1.3%); format: functional
[16] = Drug metabolism in human liver microsomes assessed as N-demethylated metabolite formation measured after 96 hrs by ESI-HRMS assay; format: ADME, Microsome
Method in brief: (§5)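 Compound at 100 μM final incubated at 37 °C with rat or human liver microsomes (1 mg/mL protein, 10 mM buffer pH 7.4) plus NADPH-generating system (0.6 mM NADPNa4, 6.4 mM glucose-6-phosphate, 2 U/mL G6PDH). After 96 h, ethyl acetate extraction and HPLC-MS/MS (positive ESI, m/z 150–450, collision-induced dissociation) to identify metabolites.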

[17] = Drug metabolism in human liver microsomes assessed as hydroxylated metabolite formation measured after 96 hrs by ESI-HRMS assay; format: ADME, Microsome; method in brief: as §5
HT-1080 = assay: Cytotoxicity against human HT-1080 cells assessed as inhibition of cell growth measured after 72 hrs by CellTiter-Glo reagent based luminescence assay; format: functional; settings: HT-1080, 72 h
K562 [18] = assay: Induction of mitochondrial dysfunction in human K562 cells assessed as red aggregate formation at 1 nM measured after 48 hrs by JC-1 staining based flow cytometry (reference value: 98.3%); format: functional
K562 [19] = assay: Induction of mitochondrial dysfunction in human K562 cells assessed as green monomer formation at 50 nM measured after 48 hrs by JC-1 staining based flow cytometry (reference value: 1.3%); format: functional
K562 [20] = assay: Anticlonogenic activity against human K562 cells assessed as reduction in average size of cell colonies at 0.05 to 10 nM measured after 10 days by MTT reagent based colony formation assay; format: functional; settings: dose 0.05-10 nM, time 10.0 day; method in brief: as §3
[21] = Drug metabolism in rat liver microsomes assessed as N-demethylated metabolite formation measured after 96 hrs by ESI-HRMS assay; format: ADME, Microsome; method in brief: as §5
K-562R [22] = assay: Anticlonogenic activity against imatinib-resistant human K-562R cells assessed as reduction of total surface of cell colonies at 0.01 to 10 nM measured after 10 days by MTT reagent based colony formation assay; format: functional; settings: dose 0.01-10 nM, time 10.0 day; method in brief: as §3
K562 [23] = assay: Induction of mitochondrial dysfunction in human K562 cells assessed as green monomer formation at 1 nM measured after 48 hrs by JC-1 staining based flow cytometry (reference value: 1.3%); format: functional
K562 [24] = assay: Cell cycle arrest in human K562 cells assessed as accumulation of cells in G2/M phase at 0.5 nM measured after 24 hrs by PI staining based flowcytometry; format: functional
Method in brief: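 Exponentially growing K562 cells exposed to compound (0.5 and 1 nM) or DMSO alone for 24 h. DNA content stained with propidium iodide and cell-cycle distribution read by flow cytometry.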

K562 [25] = assay: Induction of mitochondrial dysfunction in human K562 cells assessed as red aggregate formation at 0.5 nM measured after 48 hrs by JC-1 staining based flow cytometry (reference value: 98.3%); format: functional
MDA-MB-231 = assay: Cytotoxicity against human MDA-MB-231 cells assessed as inhibition of cell growth measured after 72 hrs by CellTiter-Glo reagent based luminescence assay; format: functional; settings: MDA-MB-231, 72 h; method in brief: as §2
[26] = Drug metabolism in rat liver microsomes assessed as hydroxylated metabolite formation measured after 96 hrs by ESI-HRMS assay; format: ADME, Microsome; method in brief: as §5
[27] = Drug metabolism in rat liver microsomes assessed as O-demethylated metabolite formation measured after 96 hrs by ESI-HRMS assay; format: ADME, Microsome
Method in brief: (§6)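 Rat or human liver microsomes at 1 mg/mL final protein in 10 mM buffer, pH 7.4, prewarmed to 37 °C with an NADPH-generating system (0.6 mM NADP, 6.4 mM glucose-6-phosphate, 2 U/mL G6P dehydrogenase). Substrate 100 μM final; shaken at 37 °C. Triplicate aliquots taken at 0–96 h (up to 144 h), ethyl acetate quench with internal standard, then HPLC-MS/MS (positive ESI, m/z 150–450, CID).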

[28] = Drug metabolism in human liver microsomes assessed as O-demethylated metabolite formation measured after 96 hrs by ESI-HRMS assay; format: ADME, Microsome; method in brief: as §6

SMILES: COCc1cc2cc(N(C)c3cc(OC)c(OC)c(OC)c3)ccc2n1C
IC50 (HCT-116): 47.5 nM

SMILES: COc1cc(N(C)c2ccc3c(c2)cc2n3CCOC2)cc(OC)c1OC
IC50 (HCT-116): 29.2 nM

SMILES: C=C(c1cc(OC)c(OC)c(OC)c1)c1ccc2c(c1)cc1n2CCOC1
IC50 (HCT-116): 23.5 nM

SMILES: CCn1c(CO)cc2cc(N(C)c3cc(OC)c(OC)c(OC)c3)ccc21
IC50 (HCT-116): 987 nM

SMILES: Cc1cc(N(C)c2ccc3c(c2)cc(CO)n3C)c2ccccc2n1
IC50 (HCT-116): 16.4 nM

half-life [3]: 145 h | IC50 [6]: 1900 nM | half-life [12]: 140 h | Drug metabolism [16]: Metabolite_Detected | Drug metabolism [17]: Metabolite_Detected | Drug metabolism [21]: Metabolite_Detected | Drug metabolism [26]: Metabolite_Detected
SMILES: CCn1c(CO)cc2cc(N(C)c3nc(C)nc4ccccc34)ccc21
IC50 (HT-29): 0.84 nM | Activity (K562 [1]): Active | Activity (K562 [2]): 68.1% | IC50 (K-562R [4]): 0.1 nM | Activity (K-562R [5]): Active | Activity (K562 [7]): 75.8% | IC50 (A549): 0.7 nM | Activity (K562 [8]): 60% | Activity (K562 [9]): 23.1% | IC50 (K562 [10]): 0.26 nM | IC50 (U-87 MG): 0.51 nM | Activity (K562 [11]): 21.3% | IC50 (MIA PaCa-2): 0.09 nM | Activity (K-562R [13]): Active | Activity (K562 [14]): Active | Activity (K562 [15]): 31.2% | IC50 (HCT-116): 0.08 nM | IC50 (HT-1080): 0.08 nM | Activity (K562 [18]): 76.9% | Activity (K562 [19]): 39.2% | Activity (K562 [20]): Active | Activity (K-562R [22]): Active | Activity (K562 [23]): 22.3% | Activity (K562 [24]): Active | Activity (K562 [25]): 77.6% | IC50 (MDA-MB-231): 0.25 nM

SMILES: C=C(c1cc(OC)c(OC)c(OC)c1)c1ccc2c(c1)cc1n2CC=CC1
IC50 (HCT-116): 970 nM

SMILES: C=C(c1ccc2c(c1)cc(CO)n2CC)c1cc(C)nc2ccccc12
IC50 (HCT-116): 1.47 nM

SMILES: COc1cc2nc(Cl)nc(N(C)c3ccc4c(c3)cc3n4CCOC3)c2cc1OC
IC50 (HCT-116): 361 nM

SMILES: C=C(c1ccc2c(c1)cc1n2CCOC1)c1cc(C)nc2ccccc12
IC50 (HCT-116): 109 nM

SMILES: C=C(c1ccc(OC)c(O)c1)c1cc(OC)c(OC)c(OC)c1
IC50 (HT-29): > 100 nM | half-life [3]: 30 h | Drug metabolism [27]: Metabolite_Detected | IC50 (K-562R [4]): 5.13 nM | IC50 (A549): 52.7 nM | IC50 (K562 [10]): 4.26 nM | IC50 (MIA PaCa-2): 3.01 nM | half-life [12]: 18 h | Drug metabolism [17]: Metabolite_Detected | IC50 (HCT-116): 0.64 nM | IC50 (HT-1080): 0.91 nM | Drug metabolism [28]: Metabolite_Detected | IC50 (MDA-MB-231): 1.98 nM | Drug metabolism [26]: Metabolite_Detected

SMILES: COCOCc1cc2cc(N(C)c3cc(C)nc4ccccc34)ccc2n1C
IC50 (HCT-116): 44.3 nM

SMILES: CN(c1ccc2c(c1)cc1n2CCOC1)c1cc(C#N)nc2ccccc12
IC50 (HCT-116): 2.8 nM

SMILES: Cc1cc(N(C)c2ccc3c(c2)cc2n3CC=CC2)c2ccccc2n1
IC50 (HCT-116): 5.2 nM
